In ChEMBL document CHEMBL1155807, “Synthesis, biological evaluation, and enzyme docking simulations of 1,5-diarylpyrrole-3-alkoxyethyl ethers as selective cyclooxygenase-2 inhibitors endowed with anti-inflammatory and antinociceptive activity” (J Med Chem, 2008):
The source made the active and inactive calls.

Experiments:
[1] = system: J774; assay: Selectivity index, ratio of IC50 for mouse COX1 in mouse J774 cells to IC50 for mouse COX2 in LPS-stimulated mouse J774 cells; type: cell-based
Method in brief: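 The ratio is IC50(COX-1)/IC50(COX-2), both from J774 cells. For COX-1, cells were given a 15 min compound pretreatment and then 15 µM arachidonic acid for 30 min. For COX-2, cells were exposed to LPS (10 µg/mL) for 24 h with compound. In both, PGE2 was measured by radioimmunoassay and IC50 came from a sigmoidal fit of the means of three experiments.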

[2] = target: T1, Prostaglandin G/H synthase 2 (Mus musculus, UniProt Q05769); assay: Inhibition of mouse COX2 in LPS-stimulated mouse J774 cells assessed as PGE2 production by radioimmunoassay; type: cell-based
T1 sequence (Q05769 whole entry): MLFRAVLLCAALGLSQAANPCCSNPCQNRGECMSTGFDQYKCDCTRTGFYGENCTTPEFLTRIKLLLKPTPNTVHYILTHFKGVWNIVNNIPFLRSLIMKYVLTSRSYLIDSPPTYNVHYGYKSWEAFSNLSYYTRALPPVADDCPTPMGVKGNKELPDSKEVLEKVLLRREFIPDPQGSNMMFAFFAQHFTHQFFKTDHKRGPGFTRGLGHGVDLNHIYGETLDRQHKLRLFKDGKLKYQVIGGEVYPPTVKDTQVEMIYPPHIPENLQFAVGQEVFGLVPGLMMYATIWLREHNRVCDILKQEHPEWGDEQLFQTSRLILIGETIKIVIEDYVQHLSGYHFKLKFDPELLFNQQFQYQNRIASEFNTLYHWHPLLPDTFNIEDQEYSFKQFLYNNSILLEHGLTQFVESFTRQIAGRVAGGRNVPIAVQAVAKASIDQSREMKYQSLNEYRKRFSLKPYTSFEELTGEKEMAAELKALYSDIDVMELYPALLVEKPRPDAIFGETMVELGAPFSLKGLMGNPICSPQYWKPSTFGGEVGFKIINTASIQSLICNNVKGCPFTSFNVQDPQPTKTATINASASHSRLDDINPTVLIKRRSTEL
Method in brief: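 J774 cells in serum-free medium were stimulated with E. coli LPS (10 µg/mL) for 24 h to induce COX-2, with or without compound present. Supernatant PGE2 was measured by radioimmunoassay. Percent inhibition was taken against control; triplicate wells, mean of three experiments; IC50 from a variable-slope sigmoidal fit.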

[3] = target: T2, Prostaglandin G/H synthase 1 (Mus musculus, UniProt P22437); assay: Inhibition of mouse COX1 in mouse J774 cells assessed as PGE2 production by radioimmunoassay; type: cell-based
T2 sequence (P22437 whole entry): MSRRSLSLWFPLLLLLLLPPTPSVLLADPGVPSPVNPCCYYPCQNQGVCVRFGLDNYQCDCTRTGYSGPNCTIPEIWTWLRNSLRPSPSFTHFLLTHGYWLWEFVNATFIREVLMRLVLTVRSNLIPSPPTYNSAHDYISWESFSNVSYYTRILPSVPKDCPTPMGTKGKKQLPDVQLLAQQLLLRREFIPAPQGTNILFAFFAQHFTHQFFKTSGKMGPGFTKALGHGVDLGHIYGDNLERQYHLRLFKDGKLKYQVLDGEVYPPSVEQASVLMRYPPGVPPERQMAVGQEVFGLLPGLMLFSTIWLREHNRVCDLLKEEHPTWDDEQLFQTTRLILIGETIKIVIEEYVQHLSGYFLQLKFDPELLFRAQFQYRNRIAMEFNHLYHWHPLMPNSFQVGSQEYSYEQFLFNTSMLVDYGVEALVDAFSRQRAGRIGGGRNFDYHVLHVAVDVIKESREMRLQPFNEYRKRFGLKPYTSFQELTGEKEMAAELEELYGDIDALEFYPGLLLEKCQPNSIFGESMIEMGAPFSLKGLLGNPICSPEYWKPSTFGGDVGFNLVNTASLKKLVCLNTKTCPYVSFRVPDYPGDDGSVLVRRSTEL

[4] = system: Rattus norvegicus; assay: Antiinflammatory activity against carrageenan-induced hyperalgesia in rat assessed as paw pressure at 20 mg/kg, po after 120 mins; type: functional
Method in brief: (§1)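 Rats received carrageenan (0.1 mL, 1%) intraplantar 4 h before the test, then compound at 20 mg/kg po. Nociceptive threshold was measured with an analgesimeter (Leighton method) before and 30, 60 and 120 min after treatment, with a 250 g cutoff. Groups had 5-6 rats; mean ± SEM, ANOVA with Fisher's PLSD post hoc.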

[5] = system: Mus musculus; assay: Antinociceptive activity against acetic acid-induced abdominal constriction in Swiss albino mouse assessed as reduction in number of writhes at 20 mg/kg, po; type: functional, organism-based; set-up: dose 20 mg/kg; settings: Abdomen
Method in brief: (§2)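 Male Swiss albino mice (23-25 g) were dosed per os, with CMC as vehicle, 30 min before 0.6% acetic acid. Stretching movements were counted for 10 min, starting 5 min after acetic acid (Koster method). Results are mean ± SEM; ANOVA with Fisher's PLSD, versus vehicle-treated mice.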

[6] = system: Mus musculus; assay: Antinociceptive activity against acetic acid-induced abdominal constriction in Swiss albino mouse assessed as number of writhes at 10 mg/kg, po; type: functional, Abdomen; method in brief: as §2
[7] = system: Mus musculus; assay: Antinociceptive activity against acetic acid-induced abdominal constriction in Swiss albino mouse assessed as number of writhes at 20 mg/kg, po; type: functional, Abdomen; method in brief: as §2
[8] = system: Rattus norvegicus; assay: Antiinflammatory activity against carrageenan-induced hyperalgesia in rat assessed as paw pressure at 20 mg/kg, po after 60 mins; type: functional; method in brief: as §1
[9] = system: Rattus norvegicus; assay: Antiinflammatory activity against carrageenan-induced hyperalgesia in rat assessed as paw pressure at 20 mg/kg, po after 30 mins; type: functional; method in brief: as §1
[10] = system: Rattus norvegicus; assay: Antiinflammatory activity against carrageenan-induced edema in rat assessed as paw volume at 20 mg/kg, po […]; type: functional
Method in brief: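 Carrageenan (0.1 mL of 1.0%) was injected intraplantar into Sprague-Dawley or Wistar rats (150-200 g). Compound was given po at 20 mg/kg 3 h 30 min after carrageenan. Right hind paw volume was measured by plethysmometer 4 h after carrageenan and compared with saline/carrageenan controls. Values are in mL, with 5-6 rats per group.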

[11] = species on record: Homo sapiens; assay: Selectivity index, ratio of IC50 for human COX1 to IC50 for human COX2 by whole blood assay
Method in brief: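 Human whole blood from three healthy donors (no NSAID for 2 weeks); compounds in DMSO at final 0.01–1000 µM. COX-2: heparinized blood from aspirin-pretreated donors (300 mg, 48 h) with LPS 10 µg/mL, 24 h, 37 °C; plasma PGE2 by RIA. COX-1: blood clotted 1 h, 37 °C; serum TXB2 by RIA. Mean % inhibition vs vehicle; IC50(COX-1)/IC50(COX-2).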

[12] = target: Prostaglandin G/H synthase 1 (Homo sapiens, UniProt P23219); assay: Inhibition of COX1 in human whole blood allowed to clot assessed as TXB2 production
[13] = target: T3, Prostaglandin G/H synthase 2 (Homo sapiens, UniProt P35354); assay: Inhibition of COX2 in human whole blood assessed as effect on thrombin-induced TXB2 production; type: tissue-based
T3 sequence (P35354 whole entry): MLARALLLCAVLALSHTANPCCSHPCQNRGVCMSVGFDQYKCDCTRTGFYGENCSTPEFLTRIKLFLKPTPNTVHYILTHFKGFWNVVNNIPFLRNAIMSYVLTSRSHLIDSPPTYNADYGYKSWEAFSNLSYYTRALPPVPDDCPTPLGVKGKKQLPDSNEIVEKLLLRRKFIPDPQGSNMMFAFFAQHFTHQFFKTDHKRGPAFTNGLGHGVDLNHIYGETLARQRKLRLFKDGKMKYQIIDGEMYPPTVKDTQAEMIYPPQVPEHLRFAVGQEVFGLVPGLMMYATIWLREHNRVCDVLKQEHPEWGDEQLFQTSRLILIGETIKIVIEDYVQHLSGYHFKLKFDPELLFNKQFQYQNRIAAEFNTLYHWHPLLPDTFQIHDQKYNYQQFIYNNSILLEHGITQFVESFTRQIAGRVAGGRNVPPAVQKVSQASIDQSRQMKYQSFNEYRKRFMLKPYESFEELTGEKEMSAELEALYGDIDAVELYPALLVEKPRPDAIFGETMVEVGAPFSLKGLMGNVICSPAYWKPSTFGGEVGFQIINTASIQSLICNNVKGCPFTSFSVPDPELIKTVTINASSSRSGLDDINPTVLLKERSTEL

Prostaglandin G/H synthase 1 (Homo sapiens, UniProt P23219), sequence (P23219 whole entry): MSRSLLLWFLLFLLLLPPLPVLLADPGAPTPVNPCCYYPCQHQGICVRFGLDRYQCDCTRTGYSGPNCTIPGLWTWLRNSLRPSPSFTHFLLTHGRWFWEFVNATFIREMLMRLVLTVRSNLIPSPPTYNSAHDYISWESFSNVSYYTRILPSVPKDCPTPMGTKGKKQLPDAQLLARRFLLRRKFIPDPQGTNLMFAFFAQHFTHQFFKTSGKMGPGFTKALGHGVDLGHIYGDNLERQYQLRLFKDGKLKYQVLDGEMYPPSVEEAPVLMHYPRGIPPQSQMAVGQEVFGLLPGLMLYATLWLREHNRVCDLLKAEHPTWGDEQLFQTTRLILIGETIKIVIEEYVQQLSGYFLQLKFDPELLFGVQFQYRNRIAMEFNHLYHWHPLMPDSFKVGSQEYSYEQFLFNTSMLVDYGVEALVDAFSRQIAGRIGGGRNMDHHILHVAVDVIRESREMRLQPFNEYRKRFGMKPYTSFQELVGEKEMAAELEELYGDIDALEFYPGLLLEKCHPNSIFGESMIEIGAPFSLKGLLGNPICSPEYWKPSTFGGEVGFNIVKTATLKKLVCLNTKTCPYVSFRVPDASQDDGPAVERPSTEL

SMILES	Ratio IC50 [1]	IC50 [2] [nM]	IC50 [3] [nM]	other results
COCCc1cc(-c2ccc(S(C)(=O)=O)cc2)n(-c2ccccc2)c1C	> 2080	48	> 100000	–
COCCc1cc(-c2ccc(S(C)(=O)=O)cc2)n(-c2ccc(F)cc2)c1C	> 5560	18	> 100000	–
CCOC(=O)Cc1cc(-c2ccc(S(C)(=O)=O)cc2)n(-c2ccc(C(F)(F)F)cc2)c1C	> 1600	–	–	–
CCOCCc1cc(-c2ccc(S(C)(=O)=O)cc2)n(-c2ccc(C(F)(F)F)cc2)c1C	> 1180	85	> 100000	–
CCCOCCc1cc(-c2ccc(S(C)(=O)=O)cc2)n(-c2ccc(F)cc2)c1C	> 3330	30	> 100000	Activity [4]: 52.7 g; Activity [5]: Active; Activity [6]: 38.1; Activity [7]: 16.7; Activity [8]: 56.8 g; Activity [9]: 52.4 g; Activity [10]: 1.45 mL
CS(=O)(=O)c1ccc(C2=C(c3ccccc3)C(=O)OC2)cc1	–	–	–	Ratio IC50 [11]: > 200
CCOC(=O)Cc1cc(-c2ccc(S(C)(=O)=O)cc2)n(-c2ccc(C)cc2)c1C	> 208	–	–	–
CCOC(=O)Cc1cc(-c2ccc(S(C)(=O)=O)cc2)n(-c2ccccc2)c1C	> 2500	–	–	–
COCCc1cc(-c2ccc(S(C)(=O)=O)cc2)n(-c2ccc(C(F)(F)F)cc2)c1C	> 2040	49	> 100000	–
CCOCCc1cc(-c2ccc(S(C)(=O)=O)cc2)n(-c2ccccc2)c1C	> 6670	15	> 100000	Activity [4]: 49.1 g; Activity [5]: Active; Activity [6]: 26.5; Activity [7]: 11.4; Activity [8]: 53.8 g; Activity [9]: 59.6 g; Activity [10]: 1.37 mL
CCOCCc1cc(-c2ccc(S(C)(=O)=O)cc2)n(-c2ccc(F)cc2)c1C	> 2130	47	> 100000	–
CCCOCCc1cc(-c2ccc(S(C)(=O)=O)cc2)n(-c2ccccc2)c1C	> 5560	18	> 100000	Activity [4]: 50.6 g; IC50 [12]: 86000 nM; Activity [5]: Active; Activity [6]: 27.43; IC50 [13]: 1300 nM; Ratio IC50 [11]: 66; Activity [7]: 13.6; Activity [8]: 59.4 g; Activity [9]: 56.3 g; Activity [10]: 1.41 mL
CCCOCCc1cc(-c2ccc(S(C)(=O)=O)cc2)n(-c2ccc(C(F)(F)F)cc2)c1C	> 909	110	> 100000	–
